Data from ChEMBL document CHEMBL1138915, “Pharmacophore based receptor modeling: the case of adenosine A3 receptor antagonists. An approach to the optimization of protein models” (J Med Chem, 2006).

Assays:
Format in all cases: cell-based
[1] = target: T1, Adenosine receptor A3 (Homo sapiens, UniProt P0DMS8); experiment: Displacement of [3H]MRE 3008F20 from human adenosine A3 receptor expressed in CHO cells
T1 sequence (P0DMS8 whole entry): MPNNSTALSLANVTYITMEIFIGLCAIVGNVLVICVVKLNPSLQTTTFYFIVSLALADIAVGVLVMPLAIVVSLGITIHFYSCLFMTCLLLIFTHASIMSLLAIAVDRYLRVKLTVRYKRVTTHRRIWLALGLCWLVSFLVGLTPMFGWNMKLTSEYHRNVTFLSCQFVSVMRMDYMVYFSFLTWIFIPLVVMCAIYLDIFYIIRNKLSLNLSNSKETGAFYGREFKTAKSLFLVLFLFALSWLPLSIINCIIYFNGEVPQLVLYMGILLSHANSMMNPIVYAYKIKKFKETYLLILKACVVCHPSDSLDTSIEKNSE

[2] = target: T2, Adenosine receptor A1 (Homo sapiens) (UniProt P30542); experiment: (§1) Displacement of [3H]DPCPX from human adenosine A1 receptor expressed in CHO cells; set-up: concentration or dose not given beside the values; conditions: concentration not given here
T2 sequence (whole entry): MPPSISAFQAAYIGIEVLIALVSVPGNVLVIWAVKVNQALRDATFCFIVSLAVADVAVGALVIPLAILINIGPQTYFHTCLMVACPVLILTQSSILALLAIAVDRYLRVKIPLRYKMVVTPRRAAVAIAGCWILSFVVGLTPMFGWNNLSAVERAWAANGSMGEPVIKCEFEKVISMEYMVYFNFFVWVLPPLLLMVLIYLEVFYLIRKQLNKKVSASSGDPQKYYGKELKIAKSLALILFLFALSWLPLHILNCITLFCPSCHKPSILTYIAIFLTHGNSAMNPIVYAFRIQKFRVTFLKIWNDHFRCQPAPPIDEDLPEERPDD
How it was run: (§2)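 Membranes from transfected CHO cells (50 µg protein/assay) in 50 mM Tris-HCl pH 7.4, incubated 120 min at 25 °C with 1 nM radioligand and at least six to eight test concentrations. Nonspecific binding with 10 µM CHA. Filtration on GF/B filters and scintillation counting. Ki from IC50 by Cheng-Prusoff, nonlinear least-squares fitting.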

[3] = target: T3, Adenosine receptor A1 (Homo sapiens, UniProt P30542); experiment: as §1; how it was run: as §2
T3 sequence (P30542 whole entry): T2 sequence (whole entry)

[4] = target: T4, Adenosine receptor A2b (Homo sapiens) (UniProt P29275); experiment: (§3) Displacement of [3H]MRE 2029F20 from human adenosine A2B receptor expressed in CHO cells; set-up: concentration or dose not given beside the values; conditions: concentration not given here
T4 sequence (whole entry): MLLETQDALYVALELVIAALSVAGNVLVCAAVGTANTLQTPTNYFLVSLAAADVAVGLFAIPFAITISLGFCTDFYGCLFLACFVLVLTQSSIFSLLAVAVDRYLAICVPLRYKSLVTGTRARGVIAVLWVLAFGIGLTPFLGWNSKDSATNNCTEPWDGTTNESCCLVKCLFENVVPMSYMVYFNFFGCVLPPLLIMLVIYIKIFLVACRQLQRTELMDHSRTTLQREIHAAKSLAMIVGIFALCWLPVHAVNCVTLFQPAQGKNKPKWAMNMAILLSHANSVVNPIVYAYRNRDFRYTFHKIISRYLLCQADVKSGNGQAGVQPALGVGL
How it was run: (§4)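 Run 60 min at 25 °C in 50 mM Tris-HCl, 10 mM MgCl2, 1 mM EDTA, 0.1 mM benzamidine, pH 7.4, with 2 IU/mL adenosine deaminase, 40 nM radioligand and CHO membranes (20 µg protein/assay). At least six to eight test concentrations. Nonspecific binding with 100 µM NECA. Filtration and counting, Ki by Cheng-Prusoff.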

[5] = target: T5, Adenosine receptor A2b (Homo sapiens, UniProt P29275); experiment: as §3; how it was run: as §4
T5 sequence (P29275 whole entry): T4 sequence (whole entry)

[6] = target: Adenosine receptor A2a (Homo sapiens, UniProt P29274); experiment: Displacement of [3H]ZM241385 from human adenosine A2A receptor expressed in CHO cells; conditions: for inhibition: concentration not given here
How it was run: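 CHO-derived membranes (50 µg protein/assay) in 50 mM Tris-HCl, 10 mM MgCl2, pH 7.4, competed with at least six to eight compound concentrations for 60 min at 25 °C. Nonspecific binding defined by 1 µM ZM 241385. Bound ligand collected on GF/B filters and counted. Ki derived from IC50 via Cheng-Prusoff.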

Adenosine receptor A2a, sequence (P29274 whole entry): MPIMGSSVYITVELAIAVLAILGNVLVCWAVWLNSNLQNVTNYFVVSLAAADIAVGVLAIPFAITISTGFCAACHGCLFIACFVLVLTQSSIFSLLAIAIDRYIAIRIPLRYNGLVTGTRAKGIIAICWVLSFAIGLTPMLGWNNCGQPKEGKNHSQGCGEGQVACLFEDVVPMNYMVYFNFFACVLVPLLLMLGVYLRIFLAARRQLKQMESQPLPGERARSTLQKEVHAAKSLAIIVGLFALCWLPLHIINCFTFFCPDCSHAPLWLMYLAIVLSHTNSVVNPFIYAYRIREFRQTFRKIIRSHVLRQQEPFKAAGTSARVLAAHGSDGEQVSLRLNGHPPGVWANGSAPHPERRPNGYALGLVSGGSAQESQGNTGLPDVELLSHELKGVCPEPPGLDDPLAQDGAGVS

In the case of `Cc1cccnc1-c1nc(NC(=O)Nc2ccccc2)c2ccccc2n1`, the Ki [1] is reported as 0.26 µM.
With `O=C(Nc1ccncc1)Nc1nc2nn(CCO)cc2c2nc(-c3ccco3)nn12` the inhibition [2] was 74%, the Ki [3] was > 1 µM and the Ki [1] was 0.0051 µM. For the same compound, the inhibition [4] was 71%, the Ki [5] was > 1 µM and the Ki [6] was > 1 µM. For the same compound, the inhibition [6] was 96%.
With `O=C(Nc1ccncc1)Nc1nc2nn(CCOCc3ccccc3)cc2c2nc(-c3ccco3)nn12` the inhibition [2] was 71%, the Ki [3] was > 1 µM and the Ki [1] was 0.027 µM. The inhibition [4] was 65%, the Ki [5] was > 1 µM and the Ki [6] was > 1 µM. The inhibition [6] was 97%.
Compound `CCCOC(=O)c1c(-c2ccccc2)nc(CC)c(C(=O)OCC)c1CCC` has a Ki [1] of 0.019 µM.
In the case of `CCOC(=O)c1c(-c2ccccc2)nc(CC)c(C(=O)SCC)c1CC`, the Ki [1] is reported as 0.0134 µM.
In the case of `CCCOC(=O)c1c(CC)nc(-c2cccc(Cl)c2)c(C(=O)OCCC)c1CC`, the Ki [1] is reported as 0.0079 µM.
`CCOC(=O)c1c(C)nc(-c2ccccc2)c(C(=O)OCC)c1CC` showed a Ki [1] of 0.18 µM.
With `CCn1cc2c(nc(NC(=O)Nc3ccc(F)cc3)n3nc(-c4ccco4)nc23)n1` the Ki [1] was 0.00086 µM.
With `CCCc1c(C(=O)SCC)c(C)nc(-c2ccccc2)c1C(=O)OCC` the Ki [1] was 0.194 µM.
For `CCOC(=O)c1c(CC)nc(-c2ccccc2)c(C(=O)OCC)c1CC`, the Ki [1] was 0.12 µM.
For `CCOC(=O)c1c(CC)c(C(=O)OCC)c(-c2ccccc2)[n+](C)c1C`, the Ki [1] was 0.38 µM.
For `O=C(Nc1ccccc1)Nc1ncnc2ccccc12`, the Ki ([1]; cho) was 1.2 µM.
For `O=C(Nc1cccnc1)Nc1nc2nn(CCOCc3ccccc3)cc2c2nc(-c3ccco3)nn12`, the inhibition [2] was 85%, the Ki [3] was > 1 µM and the Ki [1] was 0.009 µM. The inhibition [4] was 58%, the Ki [5] was > 1 µM and the Ki [6] was > 1 µM. The inhibition [6] was 82%.
`CCCOC(=O)c1c(C)nc(-c2ccccc2)c(C(=O)OCC)c1C` showed a Ki [1] of 0.21 µM.
Work on `CCOC(=O)c1c(-c2ccccc2)nc(C)c(C(=O)SCC)c1C` yielded a Ki [1] of 0.02 µM.
In the case of `O=C(Nc1cccnc1)Nc1nc2nn(CCO)cc2c2nc(-c3ccco3)nn12`, the inhibition [2] is reported as 92%, the Ki [3] is reported as > 1 µM and the Ki [1] is reported as 0.034 µM. The inhibition [4] was 99%, the Ki [5] was > 1 µM and the Ki [6] was > 1 µM. For the same compound, the inhibition [6] was 93%.
`CCn1cc2c(n1)N=C(NC(=O)Nc1ccc(C)cc1)N1N=C(c3ccco3)NC21` (stereo unspecified) was tested, and the Ki [1] was 0.00014 µM.
`CCCOC(=O)c1c(-c2ccccc2)nc(CC)c(C(=O)OCC)c1CC` showed a Ki [1] of 0.0083 µM.
In the case of `O=C(Nc1ccncc1)Nc1nc2nn(CCCO)cc2c2nc(-c3ccco3)nn12`, the Ki [3] is reported as 0.35 µM, the Ki [1] is reported as 0.002 µM and the inhibition [4] is reported as 73%. The Ki [5] was > 1 µM, the Ki [6] was > 1 µM and the inhibition [6] was 95%.
`CCn1cc2c(nc(NC(=O)Nc3ccccc3OC)n3nc(-c4ccco4)nc23)n1` was tested, and the Ki [1] was 0.00056 µM.
With `O=C(Nc1ccncc1)Nc1nc2nn(CCCOCc3ccccc3)cc2c2nc(-c3ccco3)nn12` the inhibition [2] was 74%, the Ki [3] was > 1 µM and the Ki [1] was 0.014 µM. The inhibition [4] was 66%, the Ki [5] was > 1 µM and the Ki [6] was > 1 µM. The inhibition [6] was 89%.
